Here are results for one compound from paper PMC4532346 (Drug Design, Development and Therapy, 2015).

Read-outs that look alike come from different tables or passages of the source.

The target of one data set is CYP2C19 (Homo sapiens, UniProt P33261). Kind of data set: cytochrome P450 inhibition, CYP2C19. It is filed as in vitro ADME.
Another data set addresses CYP2C9 (Homo sapiens, UniProt P11712). In words: cytochrome P450 inhibition, CYP2C9. Format: in vitro ADME.
The target in a further data set is CYP3A4 (Homo sapiens, UniProt P08684). Kind of data set: cytochrome P450 inhibition, CYP3A4. Format: in vitro ADME.
A further data set in a line: Caco-2 permeability. It is filed as in vitro ADME, human. As to conditions: human. The method in brief:
(§1)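 Caco-2 cells grown in DMEM with 10% FBS, penicillin and streptomycin, seeded at 1×10^5 cells/cm2 on Transwell inserts and cultured 22 days at 37°C, 5% CO2. Preincubated 30 min in HBSS–HEPES. Only inserts with lucifer yellow ≤1% used, rechecked after the run. Test compound at 2 and 20 μM (1% DMSO final) added to donor, triplicate, A–B and B–A. Papp and efflux ratio calculated.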
In general terms: Caco-2 monolayers are a common model of the intestinal barrier.

Another data set concerns Caco-2 cell monolayer. In words: Caco-2 permeability. Format: in vitro ADME, human. As to conditions: Papp(B-A)/Papp(A-B). The method in brief:
as §1

For another data set, the target named is CYP2D6 (Homo sapiens, UniProt P10635). Kind of data set: cytochrome P450 inhibition, CYP2D6. It is filed as in vitro ADME.
Another data set concerns the target T1, CYP1A2 (Homo sapiens, UniProt P05177).
T1 sequence (P05177 1-516): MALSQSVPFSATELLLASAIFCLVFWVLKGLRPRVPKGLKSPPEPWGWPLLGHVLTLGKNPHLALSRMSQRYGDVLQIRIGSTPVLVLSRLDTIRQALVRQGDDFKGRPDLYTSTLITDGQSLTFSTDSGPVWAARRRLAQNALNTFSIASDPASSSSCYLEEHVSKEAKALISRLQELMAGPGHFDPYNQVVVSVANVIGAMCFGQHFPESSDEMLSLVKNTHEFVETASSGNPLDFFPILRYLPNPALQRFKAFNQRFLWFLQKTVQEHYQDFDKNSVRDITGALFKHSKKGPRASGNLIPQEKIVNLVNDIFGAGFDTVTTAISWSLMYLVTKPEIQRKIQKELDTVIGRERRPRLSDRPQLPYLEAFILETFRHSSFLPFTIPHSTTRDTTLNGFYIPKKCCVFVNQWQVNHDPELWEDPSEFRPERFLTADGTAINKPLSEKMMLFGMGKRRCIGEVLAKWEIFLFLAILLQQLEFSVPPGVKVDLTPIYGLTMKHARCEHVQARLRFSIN
Kind of data set: cytochrome P450 inhibition, CYP1A2. Format: in vitro ADME.

CYP3A4, sequence (P08684 whole entry): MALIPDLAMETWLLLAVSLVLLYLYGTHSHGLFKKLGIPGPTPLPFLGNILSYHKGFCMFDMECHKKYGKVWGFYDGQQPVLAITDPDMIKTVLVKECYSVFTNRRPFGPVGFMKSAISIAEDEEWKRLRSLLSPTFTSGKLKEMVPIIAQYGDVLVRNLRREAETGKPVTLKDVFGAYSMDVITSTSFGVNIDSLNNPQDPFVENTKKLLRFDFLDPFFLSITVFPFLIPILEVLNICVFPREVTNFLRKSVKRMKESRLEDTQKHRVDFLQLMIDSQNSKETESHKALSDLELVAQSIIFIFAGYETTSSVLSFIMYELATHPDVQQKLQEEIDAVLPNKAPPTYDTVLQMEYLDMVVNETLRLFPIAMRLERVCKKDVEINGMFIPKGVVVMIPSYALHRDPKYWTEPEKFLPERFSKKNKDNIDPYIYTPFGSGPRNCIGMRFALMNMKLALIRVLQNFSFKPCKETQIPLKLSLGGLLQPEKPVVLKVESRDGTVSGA
CYP2D6, sequence (P10635 whole entry): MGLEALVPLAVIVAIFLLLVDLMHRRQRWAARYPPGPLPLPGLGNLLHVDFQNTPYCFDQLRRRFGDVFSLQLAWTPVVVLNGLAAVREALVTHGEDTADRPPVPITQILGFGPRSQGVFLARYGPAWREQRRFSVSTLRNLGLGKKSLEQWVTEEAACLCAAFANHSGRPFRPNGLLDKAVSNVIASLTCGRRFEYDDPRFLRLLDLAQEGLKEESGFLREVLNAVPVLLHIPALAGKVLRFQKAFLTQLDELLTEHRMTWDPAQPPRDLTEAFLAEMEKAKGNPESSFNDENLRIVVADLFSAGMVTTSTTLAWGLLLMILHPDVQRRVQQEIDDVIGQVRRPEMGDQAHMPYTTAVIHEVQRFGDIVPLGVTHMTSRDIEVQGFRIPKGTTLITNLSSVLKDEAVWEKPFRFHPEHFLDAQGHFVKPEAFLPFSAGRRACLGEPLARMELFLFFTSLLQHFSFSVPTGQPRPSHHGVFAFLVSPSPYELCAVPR
CYP2C9, sequence (P11712 whole entry): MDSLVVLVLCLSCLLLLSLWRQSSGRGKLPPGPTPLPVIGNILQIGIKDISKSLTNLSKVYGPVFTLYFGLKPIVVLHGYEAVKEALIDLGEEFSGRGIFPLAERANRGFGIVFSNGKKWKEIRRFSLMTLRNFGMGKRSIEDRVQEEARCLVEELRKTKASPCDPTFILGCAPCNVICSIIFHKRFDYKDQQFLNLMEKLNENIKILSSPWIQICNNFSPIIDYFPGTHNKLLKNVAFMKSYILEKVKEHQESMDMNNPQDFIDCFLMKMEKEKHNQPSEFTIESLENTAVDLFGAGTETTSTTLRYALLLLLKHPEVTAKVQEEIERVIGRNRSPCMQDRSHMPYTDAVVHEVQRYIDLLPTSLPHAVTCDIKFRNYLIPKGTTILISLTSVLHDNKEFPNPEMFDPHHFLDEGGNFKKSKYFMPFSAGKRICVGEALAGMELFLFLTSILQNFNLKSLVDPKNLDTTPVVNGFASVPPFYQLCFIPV
CYP2C19, sequence (P33261 whole entry): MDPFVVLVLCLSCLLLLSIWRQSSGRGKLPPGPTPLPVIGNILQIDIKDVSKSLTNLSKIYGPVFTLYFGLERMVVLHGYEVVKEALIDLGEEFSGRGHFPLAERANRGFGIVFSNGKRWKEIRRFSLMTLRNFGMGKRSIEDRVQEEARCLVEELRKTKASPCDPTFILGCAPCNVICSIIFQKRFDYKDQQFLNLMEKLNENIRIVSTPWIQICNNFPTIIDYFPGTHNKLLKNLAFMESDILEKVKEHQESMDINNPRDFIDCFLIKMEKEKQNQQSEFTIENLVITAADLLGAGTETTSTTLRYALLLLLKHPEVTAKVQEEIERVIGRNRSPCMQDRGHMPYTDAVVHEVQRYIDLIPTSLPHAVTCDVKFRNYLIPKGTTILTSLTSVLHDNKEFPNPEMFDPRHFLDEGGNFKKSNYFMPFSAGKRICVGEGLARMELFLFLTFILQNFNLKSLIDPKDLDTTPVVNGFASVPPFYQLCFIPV

In the case of `COC(=O)c1ccc2c(c1)NC(=O)/C2=C(\Nc1ccc(N(C)C(=O)CN2CCN(C)CC2)cc1)c1ccccc1` [Nintedanib, nintedanib], the IC50 is 51.3 µM against CYP2C19; at least 33 µM on CYP2C19 (P450 inhibition IC50, 2C19, probe substrate S-mephenytoin); 33 µM on CYP2C9; at least 33 µM on CYP2C9 (P450 inhibition IC50, 2C9, probe substrate diclofenac); 2.3 µM at CYP3A4; over 80 µM on CYP3A4 (P450 inhibition IC50, 3A4 (Mid), probe substrate midazolam). For the same compound, the IC50 on CYP2D6 is 39.7 µM; against CYP2D6 (P450 inhibition IC50, 2D6, probe substrate dextromethorphan), at least 33 µM; at CYP1A2, 17.5 µM. For the same compound, the “P450 inhibition IC50, 3A4 (Mid)” value at CYP3A4 (probe substrate midazolam) is “did not show inhibition”. The compound further gave a Papp A→B at 120 min, 2 μM in “Caco-2 permeability” (Caco-2) of 0.05 ×10⁻⁶ cm/s. In “Caco-2 permeability” (Caco-2), this compound registered a Papp A→B at 120 min, 20 μM of 0.29 ×10⁻⁶ cm/s. This compound showed a Papp B→A at 120 min, 2 μM in the data set “Caco-2 permeability” (Caco-2) of 14.4 ×10⁻⁶ cm/s. The Papp B→A at 120 min, 20 μM in “Caco-2 permeability” (Caco-2) came out at 22.6 ×10⁻⁶ cm/s. Further, the efflux ratio at 120 min, 2 μM in “Caco-2 permeability” (Caco-2, Efflux ratio, Caco-2, 2 μM, Papp(B-A)/Papp(A-B)) is about 319. For the same compound, the efflux ratio at 120 min, 20 μM in the data set “Caco-2 permeability” (Caco-2, Efflux ratio, Caco-2, 20 μM, Papp(B-A)/Papp(A-B)) was about 78. Further, the Efflux ratio in the data set with Caco-2 cell monolayer (Caco-2, 2 μM) was 319.81; with Caco-2 cell monolayer (Caco-2, 20 μM), 78.24.

As usually defined, the IC50 is the concentration that inhibits the measured activity by half. The low end stands for greater potency in that assay, the high end for weaker potency in that assay. In general, Papp A→B refers to how fast a substance crosses the layer from the apical side. What is called Papp B→A is the apparent permeability from the basolateral to the apical side of a cell layer. In general, efflux ratio refers to a quotient of directional permeabilities that is used to spot active efflux.
